Assay [1] deals with MCF7. Description: Growth inhibition of human estrogen receptor deficient adriamycin-resistant MCF7 cells at 4 uM after 68 hrs relative to control. Type of assay: functional. The settings on record: MCF7, 68 h. A digest of the protocol: (§1)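 Adherent cells trypsinized, seeded at 0.5 × 10^4 cells/ml in RPMI 1640 with 10% FBS (maintenance medium also 10 mM HEPES pH 7.3), 37 °C, 5% CO2. Compound (4 µM) added after 1 day; 68 h exposure. Viable cells by MTT; % net growth = (treated − initial absorbance)/(control − initial absorbance) × 100. Mean of ≥3 (MCF-7 lines) or ≥4 (DU-145, HepG2) measurements.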

Assay [2] has as its system HL-60. The assay can be described thus: Growth inhibition of human HL60 cells at 4 uM after 72 hrs relative to control. It counts as functional. The settings on record: HL-60, 72 h.
The subject of another assay is DU-145. The assay can be described thus: Growth inhibition of human DU145 cells at 4 uM after 68 hrs relative to control. It counts as functional. Particulars: DU-145, 68 h. A digest of the protocol:
as §1

In assay [3] the test system is MCF7. Description: Growth inhibition of human estrogen receptor expressing MCF7 cells at 4 uM after 68 hrs relative to control. It counts as functional. The settings on record: MCF7, 68 h. The method in brief:
as §1

The test system of another assay is HepG2. The assay can be described thus: Growth inhibition of human HepG2 cells at 4 uM after 68 hrs relative to control. Type of assay: functional. The settings on record: HepG2, 68 h. A digest of the protocol: as §1
Assay [4] deals with HL-60. Description: Induction of apoptosis in human HL60 cells assessed as DNA fragmentation at 4 uM after 20 hrs. Type of assay: functional, cell-based. A digest of the protocol:
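Cells at 2 × 10^5 cells/ml in RPMI/10% FBS treated 20 h with 4 µM compound (DMSO control). Washed in PBS pH 7.2, lysed with proteinase K, RNase A and 1% SDS at 37 °C for 30 min, then NaI/isopropanol DNA extraction at 60 °C. DNA run on 2% agarose gel, stained with ethidium bromide, scored for ladder.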

Active and inactive are the calls of the source. No cut-off for these calls is given here.

For the compound `CCCCCCCCCCCC(=O)Nc1ccc(O)cc1`, the inhibition at 4 µM is 21% in the assay on MCF7 [1]; 6% in the assay with HL-60 [2]; 41% in the assay with DU-145; 22% in the assay with MCF7 [3]; 22% in the assay with HepG2.

In the case of `CCCCCCCCCC(=O)Nc1ccc(O)cc1`, the inhibition at 4 µM in the assay with MCF7 [1] was 23%; in the assay with HL-60 [2], 6%; in the assay with DU-145 it was 51%; in the assay with MCF7 [3] it was 30%; in the assay with HepG2, 26%.

As to `CC1=C(/C=C/C(C)=C/C=C/C(C)=C/C(=O)Nc2ccc(O)cc2)C(C)(C)CCC1` [FENRETINIDE], the inhibition at 4 µM in the assay on MCF7 [1] was 60%; in the assay with HL-60 [2], 55%; with DU-145 it was 41%; in the assay with MCF7 [3], 62%; in the assay with HepG2 it was 27%.

As for `CCCCCCCCCCNc1ccc(O)cc1`, the inhibition at 4 µM in the assay on MCF7 [1] came out at 100%; in the assay on HL-60 [2], 66%; in the assay with DU-145 it was 66%; in the assay with MCF7 [3] it was 57%; in the assay with HepG2, 17%. Further, the result with HL-60 [4] was Active.

As for `CC1=C(/C=C/C(C)=C/C=C/C(C)=C/C(=O)O)C(C)(C)CCC1` [TRETINOIN], the inhibition at 4 µM with MCF7 [1] is 12%; in the assay on HL-60 [2], 42%; in the assay with DU-145, 46%; in the assay on MCF7 [3], 74%; in the assay with HepG2, 13%.

As for `CCCCCCCCCCCCNc1ccc(O)cc1`, the inhibition at 4 µM amounted to 100% with MCF7 [1]; 72% with HL-60 [2]; 73% with DU-145; 66% with MCF7 [3]; 13% in the assay on HepG2. Further, the result with HL-60 [4] was Active.

As a reminder, the inhibition is the drop in the measured response relative to a control, in per cent. A low value points to little suppression.

Source of the values: ChEMBL document CHEMBL1144558, “Potent anticancer activities of novel aminophenol analogues against various cancer cell lines” (2007).
